Results on three compounds are retold here after ChEMBL document CHEMBL1151946, “Doxazosin-related alpha1-adrenoceptor antagonists with prostate antitumor activity” (J Med Chem, 2009).

Active and inactive are the calls of the source. The rule behind the calls is not given here.

One test has as its system LNCaP. Nature of the test: Induction of apoptosis in human LNCAP cells assessed as caspase 3/7 activation after 24 hrs Caspase-Glo 3/7 assay. The format is functional, cell-based. The note with it: lncap.
Test [1] relates to DU-145. Nature of the test: Induction of apoptosis in human DU145 cells assessed as caspase 3/7 activation after 24 hrs Caspase-Glo 3/7 assay. It is filed as functional, cell-based. Conditions: du-145.
Test [2] addresses T1, Alpha-1D adrenergic receptor (Rattus norvegicus) (UniProt P23944).
T1 sequence (whole entry): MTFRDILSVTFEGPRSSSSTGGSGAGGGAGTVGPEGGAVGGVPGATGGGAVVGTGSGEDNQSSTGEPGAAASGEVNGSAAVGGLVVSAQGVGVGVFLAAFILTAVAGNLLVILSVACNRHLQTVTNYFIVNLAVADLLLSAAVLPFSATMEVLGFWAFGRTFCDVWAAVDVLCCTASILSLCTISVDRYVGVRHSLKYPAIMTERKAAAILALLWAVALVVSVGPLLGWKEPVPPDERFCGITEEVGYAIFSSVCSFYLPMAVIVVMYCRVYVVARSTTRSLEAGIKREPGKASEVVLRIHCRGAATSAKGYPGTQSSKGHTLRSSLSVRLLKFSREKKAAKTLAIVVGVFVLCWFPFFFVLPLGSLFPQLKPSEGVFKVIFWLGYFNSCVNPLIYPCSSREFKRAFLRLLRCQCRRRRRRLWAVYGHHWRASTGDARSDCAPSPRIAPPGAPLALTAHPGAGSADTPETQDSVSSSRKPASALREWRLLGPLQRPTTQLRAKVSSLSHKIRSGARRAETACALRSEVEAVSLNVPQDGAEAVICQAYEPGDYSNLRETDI
The test is described as follows: (§1) Antagonist activity at rat Alpha-1D adrenoceptor assessed as inhibition if norepenephrine-induced contraction of thoracic aorta. The format is functional, tissue-based. An outline of the steps:
(§2)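 Isolated rat tissue contraction assay. The α1A response used vas deferens with (-)-noradrenaline as agonist, α1D used thoracic aorta with (-)-noradrenaline, and α1B used spleen with (-)-phenylephrine. pA2 values are means ± SEM over three antagonist concentrations, each tested at least four times. Where the Schild slope differed from unity, pKB was calculated by van Rossum at the lowest antagonist concentration giving log(CR−1) ≥0.5.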

Test [3] concerns the target T2, Alpha-1B adrenergic receptor (Homo sapiens, UniProt P35368).
T2 sequence (P35368 whole entry): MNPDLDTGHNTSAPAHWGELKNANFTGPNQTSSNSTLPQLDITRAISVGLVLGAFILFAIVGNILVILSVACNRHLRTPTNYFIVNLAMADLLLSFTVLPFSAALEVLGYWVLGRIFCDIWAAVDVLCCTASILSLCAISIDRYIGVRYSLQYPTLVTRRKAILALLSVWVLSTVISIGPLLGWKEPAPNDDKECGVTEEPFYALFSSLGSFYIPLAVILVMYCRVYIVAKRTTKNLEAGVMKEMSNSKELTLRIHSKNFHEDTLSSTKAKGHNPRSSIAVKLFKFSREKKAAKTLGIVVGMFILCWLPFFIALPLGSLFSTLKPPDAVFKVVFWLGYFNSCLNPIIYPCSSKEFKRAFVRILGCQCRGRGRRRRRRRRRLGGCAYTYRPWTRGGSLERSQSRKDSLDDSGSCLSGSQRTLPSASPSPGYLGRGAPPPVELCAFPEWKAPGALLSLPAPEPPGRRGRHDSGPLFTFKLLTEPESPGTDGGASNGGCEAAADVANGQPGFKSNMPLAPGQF
The test is described as follows: Displacement of [3H]prazosin from human Alpha-1B adrenoceptor expressed in CHO cells. The format is cell-based. An outline of the steps:
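Radioligand competition binding used [3H]prazosin on membranes of CHO cells expressing human α1a, α1b or α1d adrenoceptor. IC50 values were converted to pKi by the Cheng-Prusoff equation. Data come from two to three experiments run in triplicate, agreeing within ±20%.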
(In general: In a radioligand displacement assay an active substance lowers the binding of a labelled ligand.)

The test system of test [4] is PC-3. Nature of the test: Induction of apoptosis in human PC3 cells assessed as caspase 3/7 activation after 24 hrs by Caspase-Glo 3/7 assay. The format is functional, cell-based. The note with it: PC-3, 24 h.
For test [5], the system named is DU-145. Nature of the test: Cytotoxicity against human DU145 cells after 72 hrs by CellTitter-Glo luminescent cell viability assay. It is filed as functional, cell-based. The note with it: DU-145, 72 h.
Test [6] deals with PC-3. Nature of the test: Induction of apoptosis in human PC3 cells xenografted in NU/NU mouse assessed as DNA fragmentation at 0.3 to 3 mg/kg by agarose gel electrophoresis. It is filed as functional, organism-based. An outline of the steps: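 DNA from PC-3 subcutaneous tumors of orally treated nude mice was run on an electrophoretic gel. Apoptosis was scored as a DNA ladder pattern.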

For test [7], the target named is T3, Alpha-1D adrenergic receptor (Rattus norvegicus, UniProt P23944).
T3 sequence (P23944 whole entry): T1 sequence (whole entry)
The test is described as §1. The format is functional, tissue-based. Conditions: read-out: pA2 (converted). An outline of the steps:
as §2

The subject of test [8] is PC-3. The test is described as follows: Antiangiogenic activity in human PC3 cells xenografted in NU/NU mouse assessed as reduction vascularization at 0.3 mg/kg by immunohistochemistry. Set-up: dose 0.3 mg/kg. The format is functional, organism-based. The method in brief: (§3)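 Vascularization of PC-3 flank tumors from nude mice dosed orally was assessed by immunohistochemistry with rat anti-mouse CD31 monoclonal antibody as endothelial marker. Doses were 0.3, 1 and 3 mg/kg.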
A general note: Xenograft models place foreign cells or tissue in a host animal.

Test [9] deals with PC-3. The test is described as follows: Antitumor activity against human PC3 cells xenografted in NU/NU mouse after 21 days. The format is functional. The method in brief: (§4)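 Male nude mice carried subcutaneous left-flank tumors from injected PC-3 cells. Drug was given orally once daily for 21 consecutive days. There were five groups of six mice, treated and control. Tumor growth is reported as mean ± SEM, analysed by ANOVA and Student t-test against control.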

Test [10] deals with PC-3. The test is described as follows: Antiangiogenic activity in human PC3 cells xenografted in NU/NU mouse assessed as reduction vascularization at 3 mg/kg by immunohistochemistry. The format is functional, organism-based. Set-up: dose 3 mg/kg. The method in brief:
as §3

Test [11] relates to PC-3. The test is described as follows: Antitumor activity against human PC3 cells xenografted in NU/NU mouse at 0.3 mg/kg, po after 21 days relative to control. The format is functional. The method in brief: as §4
Test [12] has as its system PC-3. Nature of the test: Antiangiogenic activity in human PC3 cells xenografted in NU/NU mouse assessed as reduction vascularization at 1 mg/kg by immunohistochemistry. The format is functional, organism-based. On the set-up: dose 1 mg/kg. The method in brief: as §3

Usually EC50 stands for the concentration that produces a half-maximal response. In general, pKb refers to the Kb on a negative log10 scale, so that one unit is a factor of ten. Usually Ki stands for a measure of affinity in units of concentration, obtained from inhibition or displacement. A higher Ki goes with lower affinity. For orientation: IC50 means the concentration at which inhibition is half-maximal. High values mean a need for much substance, low ones inhibition by little substance.

As for `COc1cc2nc(N3CCN(C(=O)C4COc5ccccc5O4)[C@H]4CCCC[C@@H]43)nc(N)c2cc1OC` (relative stereo), the EC50 in the test with LNCaP, with DU-145 [1] and in the test with PC-3 [4] was 10 µM throughout. In addition, the pKb in [2] is 6.88. The same compound gave a Ki in test [3] of 0.0224 µM. In the test with DU-145 [5], the IC50 was above 10 µM.
`COc1cc2nc(N3CCN(C(=O)C4COc5ccccc5O4)[C@H]4CCCC[C@H]43)nc(N)c2cc1OC` (relative stereo) [CYCLODOXAZOSIN]: the outcome in the test with PC-3 [6], with PC-3 [8], in the test with PC-3 [10] and in the test with PC-3 [12] was Active. Moreover, in test [7], the Kb was 0.0407 µM. Also, the Activity entry in the test on PC-3 [9] is “Dose-dependent effect”; in the test with PC-3 [11] it was 21%. Also, in test [3], the Ki is 0.000417 µM. Also, the results for the EC50 in the test on PC-3 [4] and with DU-145 [5] were 1.86 µM and 2.6 µM, respectively. 0.96 µM corresponded to half-maximal inhibition in the test with DU-145 [5] (IC50).
Consider `COc1cc2nc(N(C)CCCCCCN(C)C(=O)C3COc4ccccc4O3)nc(N)c2cc1OC` (stereo not drawn), for which the EC50 in the test with LNCaP, in the test with DU-145 [1] and in the test on PC-3 [4] was 10 µM each time. Besides, the pKb in test [2] came to 8.64. In test [3], this compound had a Ki of 0.000933 µM. This compound gave an IC50 in the test on DU-145 [5] of 9.25 µM.
